Pf Dd2 growth: P. falciparum Dd2 growth inhibitors, primary screen, SYBR Green fluorescence, single dose replicates; 72 h; active compounds read low; activity change, % at 10 µM; 2.3% of 94,000 active; AID 1159554, 2015; in the data active means activity change below about -80%; inconclusive means no clear call, values can overlap the other calls
IDH1 R132H inh: inhibitors of IDH1 R132H reductase, primary screen, biochemical, plate reader, single point | Isocitrate dehydrogenase [NADP] cytoplasmic (Homo sapiens), O75874 | diaphorase/resazurin fluorescence, 60 min | inhibition, % at 10 µM | 0.18% of 70,000 active | AID 624101, 2012; in the data active means inhibition above about 34%; inconclusive means no clear call, values can overlap the other calls; inactive means below about 11%
Target sequence (O75874 whole entry R132H): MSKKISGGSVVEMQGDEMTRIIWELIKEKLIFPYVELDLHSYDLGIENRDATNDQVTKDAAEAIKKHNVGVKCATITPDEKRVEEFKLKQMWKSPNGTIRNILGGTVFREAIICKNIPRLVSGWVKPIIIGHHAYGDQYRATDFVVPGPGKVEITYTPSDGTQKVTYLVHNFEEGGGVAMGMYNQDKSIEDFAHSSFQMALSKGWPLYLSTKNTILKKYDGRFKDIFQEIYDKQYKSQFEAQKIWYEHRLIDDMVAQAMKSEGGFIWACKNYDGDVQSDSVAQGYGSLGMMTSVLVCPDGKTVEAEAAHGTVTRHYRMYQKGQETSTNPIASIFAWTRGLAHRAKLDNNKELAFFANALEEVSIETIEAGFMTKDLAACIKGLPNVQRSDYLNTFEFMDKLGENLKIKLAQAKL
T cruzi growth-1: T. cruzi intracellular proliferation inhibitors, primary screen, cell-based, beta-gal Tulahuen parasites, NIH3T3 host, luminescence; T. cruzi beta-gal in NIH3T3, GalScreen luminescence, 90 h; 5.9% of 77,000 active; AID 624255, 2012; inhibition, % at 8.34 µM;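 active means mean inhibition above about 93%, with at least 55% of replicates each passing it, limit read from the data, passing the limit was not always enough; inconclusive means only one of those two conditions holds; inactive means neither condition holds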
GASC1 inh: inhibitors of GASC-1 (KDM4C) histone demethylase, primary screen, biochemical, single concentration HTS; Lysine-specific demethylase 4C (Homo sapiens), Q9H3R0; GST-KDM4C 2-372, H3K9me3 peptide, LANCE TR-FRET; inhibition, % at 12.5 µM; 0.15% of 96,000 active; AID 720574, 2013;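 active means mean replicate inhibition above about 25%, with at least 55% of replicates also reaching it, limit read from the data, passing the limit was not always enough; inconclusive means only one of those two conditions met; inactive means neither condition met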
Target sequence (Q9H3R0 2-372 limits assumed): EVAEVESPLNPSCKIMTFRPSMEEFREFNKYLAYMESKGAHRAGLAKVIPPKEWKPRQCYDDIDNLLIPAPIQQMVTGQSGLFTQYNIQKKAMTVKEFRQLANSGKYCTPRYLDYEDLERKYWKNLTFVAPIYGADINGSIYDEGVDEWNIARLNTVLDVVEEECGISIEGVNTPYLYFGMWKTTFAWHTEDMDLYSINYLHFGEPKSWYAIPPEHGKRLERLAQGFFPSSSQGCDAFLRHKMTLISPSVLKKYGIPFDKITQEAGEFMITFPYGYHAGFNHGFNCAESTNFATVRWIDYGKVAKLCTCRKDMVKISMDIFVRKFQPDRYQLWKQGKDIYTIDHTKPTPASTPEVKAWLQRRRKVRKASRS
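Material: N-terminal GST-fused human GASC-1 (KDM4C) fragment, residues 2-372. Input: 10 nM enzyme. Incubation: enzyme reaction 30 min, then detection 60 min, both room temperature. Doses: one test concentration per compound. Read-out basis: inhibition from TR-FRET ratio decrease. Detection: LANCE TR-FRET, excitation 340 nm, emissions 618 and 671 nm.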
T cruzi growth-2: T. cruzi intracellular proliferation inhibitors, confirmation, cell-based, NIH3T3 host, beta-gal parasite, luminescence, cherry-pick | shares compounds with T cruzi growth-1 | T. cruzi beta-gal in NIH3T3, GalScreen luminescence, 90 h | 72% of 5,600 active | inhibition, % at 8.35 µM;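 active means mean replicate inhibition above about 95% and at least 55% of replicates individually reaching it, limit read from the data; inconclusive means only one of the two criteria is met; inactive means neither criterion is met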
T cruzi growth-3: inhibitors of intracellular T. cruzi replication, confirmation, NIH3T3 host cells, beta-gal parasites, cherry-pick, set 2. shares compounds with T cruzi growth-1. inhibition, % at 2.09 µM. AID 651740, 2012. T. cruzi beta-gal in NIH3T3, GalScreen luminescence, 90 h. 21% of 5,600 active;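 active means mean inhibition above about 95%, with at least 55% of replicates also reaching it, limit read from the data; inconclusive means meets just one of the two conditions; inactive means meets neither condition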
3T3 cytotox: cytotoxicity in mouse NIH/3T3 fibroblasts, confirmation, cytotoxicity control for T. cruzi proliferation inhibitor project, cell-based, cherry-pick, single point; shares compounds with T cruzi growth-1; NIH/3T3 viability, CellTiter-Glo ATP luminescence, 90 h; cytotoxicity (signal decrease), % at 8.35 µM; 14% of 5,600 active; AID 651742, 2012;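 active means mean signal decrease across replicates above about 35% based on untreated-well scatter, with enough replicates individually passing, limit read from the data; inconclusive means no rule stated though some were filed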
3T3 cytotox 2: NIH/3T3 fibroblast cytotoxicity, confirmation, cytotoxicity control, cell-based, cherry-pick, single point, set 2 | 56% of 5,600 active | inhibition, % at 24.9 µM | NIH/3T3 viability, CellTiter-Glo ATP luminescence, 90 h | shares compounds with T cruzi growth-1;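 active means mean loss of cell viability signal at or above a set limit, and enough replicates individually reaching it; inconclusive means meets only the mean limit or only the replicate share; inactive means meets neither condition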
Large screens that a line does not name were inactive (follow-up assays come after a bar, where shown). In the library only some 5.8% were active in any assay of this set; here they are far more common.

CCCNC(=O)N1CC2(CN(CC3CC3)C2)c2c([nH]c3cc(OC)ccc23)[C@H]1CO	none (no result: IDH1 R132H inh, T cruzi growth-1)
COc1cccc(NC(=O)N(C)C[C@H]2Oc3ncc(C#Cc4ccc(F)cc4)cc3C(=O)N([C@H](C)CO)C[C@@H]2C)c1	none
CC(=O)N1CCCCN2[C@H](CO)[C@@H](c3ccc(-c4ccc(C)cc4)cc3)[C@@H]2C1	T cruzi growth-1 102 (no result: IDH1 R132H inh) | T cruzi growth-2 inactive | T cruzi growth-3 inactive | 3T3 cytotox 41 | 3T3 cytotox 2 28
O=C(NCc1ccc(F)cc1)[C@H]1[C@H](CO)[C@H]2Cn3c(cccc3=O)[C@@H]1N2Cc1cccnc1	T cruzi growth-1 99 (no result: IDH1 R132H inh) | T cruzi growth-2 inactive | T cruzi growth-3 inactive | 3T3 cytotox inactive | 3T3 cytotox 2 inactive
CC(C)CC#Cc1ccc2c(c1)O[C@H](CN(C)C(=O)c1ccccc1F)[C@H](C)CN([C@@H](C)CO)S2(=O)=O	T cruzi growth-1 inconclusive
CO[C@@H](CN(C)S(=O)(=O)c1ccc(C)cc1)[C@@H](C)CN(Cc1ccccc1Cl)[C@H](C)CO	T cruzi growth-1 100 | T cruzi growth-2 95 | T cruzi growth-3 inactive | 3T3 cytotox inconclusive | 3T3 cytotox 2 51
C[C@H](CO)N1C[C@H](C)[C@@H](CN(C)C(=O)Nc2cccc(Cl)c2Cl)OCc2ccccc2-c2c(n(C)c3ccccc23)C1=O	none (no result: IDH1 R132H inh, T cruzi growth-1)
Cc1cccc(S(=O)(=O)N2CCCCN3[C@H](CO)[C@H](c4ccc(C#CC(C)C)cc4)[C@@H]3C2)c1	T cruzi growth-1 97 (no result: IDH1 R132H inh) | T cruzi growth-2 98 | T cruzi growth-3 100 | 3T3 cytotox 37 | 3T3 cytotox 2 105
CCCC#Cc1ccc2c(c1)O[C@H](CN(C)C(=O)CC1CC1)[C@@H](C)CN([C@H](C)CO)S2(=O)=O	T cruzi growth-1 101.4 | T cruzi growth-2 107.7 | T cruzi growth-3 inactive | 3T3 cytotox inactive | 3T3 cytotox 2 inactive
O=C(C[C@@H]1C=C[C@@H](NC(=O)NC2CCCCC2)[C@H](CO)O1)NCc1ccc(Cl)cc1	none
Cc1cccc(-c2ccc([C@H]3[C@H](CO)N4CCCCN(Cc5cccnc5)C[C@@H]34)cc2)c1	T cruzi growth-1 104 (no result: IDH1 R132H inh, GASC1 inh) | T cruzi growth-2 106 | T cruzi growth-3 inactive | 3T3 cytotox inactive | 3T3 cytotox 2 101
C[C@@H](NC(=O)[C@@H]1[C@@H](CO)[C@@H]2Cn3c(cccc3=O)[C@@H]2N1C(=O)C1CC1)c1ccccc1	none (no result: IDH1 R132H inh)
O=C(c1cccc(F)c1)N1CC[C@H]2[C@H](CO)Nc3ccc(C#Cc4ccccc4)cc3[C@H]21	none (no result: IDH1 R132H inh, T cruzi growth-1)
COc1ccc2c3c([nH]c2c1)[C@H](CO)N(C(=O)CN(C)C)CC31CN(CC2CCOCC2)C1	none (no result: IDH1 R132H inh, T cruzi growth-1)
C[C@H]1CN([C@@H](C)CO)C(=O)c2cccc(NC(=O)C3CCOCC3)c2O[C@H]1CN(C)C(=O)Nc1cccc2ccccc12	none
CC(C)NC(=O)N1[C@H](CO)[C@@H](c2ccc(C#CC3CC3)cc2)[C@@H]1C#N	T cruzi growth-1 inconclusive (no result: IDH1 R132H inh) | T cruzi growth-2 107 | T cruzi growth-3 inactive | 3T3 cytotox inactive | 3T3 cytotox 2 inactive
C[C@@H]1CN([C@H](C)CO)C(=O)Cc2cc(NC(=O)CCCCCC(=O)Nc3ccccc3N)ccc2O[C@H]1CN(C)Cc1ccc2c(c1)OCO2	none
O=S(=O)(c1ccc(F)cc1)N1C[C@@H]2[C@H](c3ccccc31)[C@H](CO)N2Cc1ccc2c(c1)OCO2	T cruzi growth-1 100.8 (no result: IDH1 R132H inh) | T cruzi growth-2 106.9 | T cruzi growth-3 inactive | 3T3 cytotox inactive | 3T3 cytotox 2 inactive
C/C=C/c1ccc([C@H]2[C@H](CO)N3C(=O)CN(Cc4ccc(C)cc4)C[C@@H]23)cc1	none (no result: IDH1 R132H inh, T cruzi growth-1)
CC(C)CC#Cc1ccc2c(c1)O[C@@H](CN(C)C(=O)c1ccccc1F)[C@@H](C)CN([C@@H](C)CO)S2(=O)=O	T cruzi growth-1 inconclusive | T cruzi growth-2 96 | T cruzi growth-3 inactive | 3T3 cytotox inactive | 3T3 cytotox 2 106
C[C@H](CO)N1C[C@H](C)[C@H](CN(C)C(=O)Cc2ccccc2)Oc2ncc(-c3ccc(F)cc3)cc2C1=O	none
C[C@@H]1CN([C@@H](C)CO)C(=O)c2cccc(NC(=O)C3CCOCC3)c2O[C@@H]1CN(C)C(=O)Nc1cccc2ccccc12	T cruzi growth-1 100 | T cruzi growth-2 inactive | T cruzi growth-3 inactive | 3T3 cytotox inactive | 3T3 cytotox 2 inactive
O=C(c1cccc(F)c1)N1CCCCN2[C@H](CO)[C@H](c3ccc(C#CC4(O)CCCC4)cc3)[C@@H]2C1	T cruzi growth-1 inconclusive (no result: IDH1 R132H inh) | T cruzi growth-2 108.8 | T cruzi growth-3 inactive | 3T3 cytotox inactive | 3T3 cytotox 2 inactive
C[C@H](CO)N1C[C@H](C)[C@H](CN(C)Cc2ccc(-c3ccccc3)cc2)Oc2c(NC(=O)c3ccncc3)cccc2C1=O	T cruzi growth-1 99 | T cruzi growth-2 105 | T cruzi growth-3 inconclusive | 3T3 cytotox 56 | 3T3 cytotox 2 47
Cc1ccc(S(=O)(=O)Nc2ccc3c(c2)C(=O)N([C@H](C)CO)C[C@H](C)[C@H](CN(C)C(=O)Nc2ccc(F)cc2)OCCCC[C@@H](C)O3)cc1	none
C[C@@H](NC(=O)C[C@@H]1CC[C@@H](NC(=O)CN2CCOCC2)[C@@H](CO)O1)c1ccccc1	none
CC(C)NC(=O)N(C)C[C@H]1Oc2c(NS(=O)(=O)c3cn(C)cn3)cccc2C(=O)N([C@H](C)CO)C[C@H]1C	none
CC(=O)N1CCCCN2[C@H](C1)[C@H](c1ccc(-c3ccc(F)cc3)cc1)[C@@H]2CO	none (no result: IDH1 R132H inh)
C[C@@H]1CN([C@@H](C)CO)S(=O)(=O)c2ccc(C#Cc3ccccc3)cc2O[C@H]1CN(C)C(=O)Nc1ccc2c(c1)OCO2	T cruzi growth-1 132 (no result: IDH1 R132H inh) | T cruzi growth-2 98 | T cruzi growth-3 inactive | 3T3 cytotox inconclusive | 3T3 cytotox 2 45
C[C@H](CO)N1C[C@H](C)[C@H](CN(C)C(=O)Nc2ccccc2)Oc2c(NC(=O)CCCCCC(=O)Nc3ccccc3N)cccc2C1=O	none (no result: T cruzi growth-1)

Compound activity deposited in PubChem BioAssay by Broad Institute.
